Results from different studies.
Target: Wee1-like protein kinase (WEE1, Homo sapiens, UniProt P30291)

O=C(NCCCN1CCOCC1)c1ccc(Nc2ncc(Cl)c(-c3ccc(Cl)s3)n2)cc1
remaining binding (binding, competition with immobilised ligand; 1 µM): 15%

COc1ccnn2ncc(-c3ccnc(N(C)C)n3)c12
remaining binding (binding; 1 µM): 100%

Cn1nc(C(=O)NCc2ccc(C(=O)O)cc2)cc1-c1ccc2[nH]ccc2c1
remaining binding (cell-free assay, competition with immobilised ligand; 0.1 µM): 100%

CN(C)c1nccc(-c2cnc3ncccn23)n1
remaining binding (binding; 1 µM): 100%

O=C(c1ccc(Nc2nccc(-c3cc4ccccc4s3)n2)cc1)N1CCC(N2CCCC2)CC1
remaining binding (binding, competition with immobilised ligand; 1 µM): 83%

CNC(=O)[C@@H]1CC[C@@H](n2c(-c3ccc4cnccc4c3)nc3ccc(C(=O)NCc4cccc(C(N)=O)c4)cc32)C1
remaining binding (binding, competition with immobilised ligand; 1 µM): 98%

O=C(NCc1ncc(C(F)(F)F)cc1Cl)c1ccc2c(c1)C1(CCS(=O)(=O)CC1)[C@@H](C1CC1)N2S(=O)(=O)c1ccc(F)cc1
remaining binding (cell-free assay, competition with immobilised ligand; 1 µM): 100%

F[C@@H]1CCN(c2nccc(-c3cnn4ncccc34)n2)C1
remaining binding (binding; 1 µM): 100%

c1cncc(-c2cccc(Nc3nccc(NC4CCCCC4)n3)c2)c1
remaining binding (binding, competition with immobilised ligand; 10 µM): 90%

C[C@H]1CCN(c2nccc(-c3cnn4ncccc34)n2)C1
remaining binding (binding; 1 µM): 100%

CCCOc1ccc([C@@H]2[C@@H](C(=O)O)[C@H](c3ccc4c(c3)OCO4)CN2CC(=O)Nc2c(CC)cccc2CC)cc1
remaining binding (cell-free assay, competition with immobilised ligand; 1 µM): 95%

C=CC(=O)N1CCC(C(=O)NCC(=O)N2CCN(c3nc(-c4cnc(N)nc4C(F)F)nc(N4CCOCC4)n3)CC2)CC1
remaining binding (binding, competition with immobilised ligand; 1 µM): 89%

Cc1c[nH]c2nccc(Oc3c(F)cc(Nc4cc(Cl)nc(N)n4)cc3F)c12
remaining binding (cell-free assay, competition with immobilised ligand; 0.1 µM): 100%

O=C(Nc1c[nH]nc1C(=O)NC1CCNCC1)c1cc(F)cc(F)c1
remaining binding (binding, competition with immobilised ligand; 1 µM): 100%

N[C@@H]1CCN(c2nccc(-c3cnn4ncccc34)n2)C1
remaining binding (binding; 1 µM): 100%

Nc1ncc2c(n1)-c1c([nH]c3ccc(C#CC4CC4)cc13)CCCC2
remaining binding (binding, competition with immobilised ligand; 1 µM): 87%

CCN1CCN(Cc2ccc(C(=O)Nc3ccc(C)c(Oc4ccc5c(c4)CC(=O)N5)c3)cc2C(F)(F)F)CC1
remaining binding (binding, competition with immobilised ligand; 1 µM): 100%

CN(C)c1nccc(-c2cnn3ncccc23)n1
remaining binding (binding; 1 µM): 80%

CC(C)CC(=O)N1CCc2nc(-c3ccc(Br)cc3)nc(N(C)Cc3ccccc3)c2C1
remaining binding (cell-free assay, competition with immobilised ligand; 0.1 µM): 100%

COc1ncc2cc3ccccc3nc2c1C#N
remaining binding (cell-free assay, competition with immobilised ligand; 5 µM): 98%

O=C(NCCCN1CCOCC1)c1ccc(Nc2nccc(-c3cc4ccccc4s3)n2)cc1
remaining binding (binding, competition with immobilised ligand; 1 µM): 67%

O=C1CCc2cc(Nc3cc(OC4CCOCC4)c([N+](=O)[O-])cc3Cl)ccc2N1
remaining binding (cell-free assay, competition with immobilised ligand; 1 µM): 99%
